Experiment [1] deals with T1, ferric WT DHP B (Amphitrite ornata, UniProt Q9NAV7).
T1 sequence (Q9NAV7 1-138): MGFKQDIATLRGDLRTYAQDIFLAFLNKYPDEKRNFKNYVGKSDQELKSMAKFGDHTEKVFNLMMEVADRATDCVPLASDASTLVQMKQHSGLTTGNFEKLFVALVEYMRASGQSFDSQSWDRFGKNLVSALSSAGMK
Put plainly: H2O2-dependent oxidation of haloindoles monitored by HPLC. Type of experiment: biochemical. The following applies: for conversion (%): 5 min. Summed up: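 Triplicate reactions at 25 °C in 5% MeOH/100 mM KPi, pH 7, unless pH varied. Ferric DHP B (10 μM final) was premixed with substrate (500 μM final), and reactions were started with H2O2 (500 μM). Additives: 10% v/v DMSO, 500 μM mannitol, SOD, or buffer containing 500 mM sodium formate. Reactions were quenched with excess catalase after 5 min and diluted 10-fold. C18 reverse-phase HPLC used photodiode-array detection, with conversion from standard calibration curves.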

Experiment [2] concerns the target T1, ferric WT DHP B. Conditions: cited from earlier work.
For experiment [3], the target named is T1, ferric WT DHP B. As to the kind of experiment: 5-haloindole binding studies.
Experiment [4] concerns the target T2, ferric DHP B (Amphitrite ornata, UniProt Q9NAV7).
T2 sequence (Q9NAV7 1-138): T1 sequence (Q9NAV7 1-138)
As to the kind of experiment: Reactivity studies of 5-Br-3-oxindole by UV-vis. Type of experiment: biochemical. Summed up: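 5-Br-3-acetoxyindole (250 μM) was incubated <1 min with or without 10 μM ferric wild-type DHP B in 5% MeOH/100 mM KPi, pH 7, in a quartz cuvette. Porcine liver esterase (45 U) started the reaction, and UV-vis spectra were taken over time, aerobically or anaerobically (argon-degassed solutions, glovebox, sealed cuvette). Indigo product was quantified at 659 nm using ε = 22 140 M–1 cm–1.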

Experiment [5] addresses T3, DHP B Oxyferrous (Amphitrite ornata, UniProt Q9NAV7).
T3 sequence (Q9NAV7 1-138): T1 sequence (Q9NAV7 1-138)
Put plainly: H2O2-dependent oxidation of haloindoles monitored by HPLC, oxyferrous enzyme. In kind it is biochemical. The following applies: DHP B Oxyferrous 10 μM; [haloindole] = [H2O2] = 500 μM; pH 7, 25 °C, 5 min. Summed up:
(§1)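 Triplicate reactions at 25 °C, pH 7, in 5% MeOH/100 mM KPi. Enzyme (10 μM final; ferric isoenzyme A or oxyferrous DHP B) was premixed with haloindole (500 μM), and reactions were started with 500 μM H2O2. After 5 min, reactions were quenched with excess catalase and diluted 10-fold in buffer. Analysis was by C18 reverse-phase HPLC (water/TFA to MeCN gradient) with diode-array detection, quantified against standard calibration curves.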

In experiment [6] the test system is DHP A Ferric. Put plainly: H2O2-dependent oxidation of haloindoles monitored by HPLC, isoenzyme A. Conditions: DHP A Ferric 10 μM; [haloindole] = [H2O2] = 500 μM; pH 7, 25 °C, 5 min. In kind it is biochemical, Amphitrite ornata. Summed up: as §1
In experiment [7] the target is T4, horseradish peroxidase (HRP) (Armoracia rusticana, UniProt P00433).
T4 sequence (P00433 31-338 limits assumed): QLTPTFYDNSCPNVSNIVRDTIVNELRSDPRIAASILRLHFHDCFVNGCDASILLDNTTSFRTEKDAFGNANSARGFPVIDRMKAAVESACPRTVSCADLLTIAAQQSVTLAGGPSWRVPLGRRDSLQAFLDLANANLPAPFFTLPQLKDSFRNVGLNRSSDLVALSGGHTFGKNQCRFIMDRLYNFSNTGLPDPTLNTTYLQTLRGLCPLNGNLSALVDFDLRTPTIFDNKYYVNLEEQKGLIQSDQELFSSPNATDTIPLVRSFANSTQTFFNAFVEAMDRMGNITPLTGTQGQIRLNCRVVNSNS
As to the kind of experiment: H2O2-dependent oxidation of 5-Br-indole monitored by HPLC, HRP. In kind it is biochemical. The following applies: HRP 10 μM; [haloindole] = [H2O2] = 500 μM; pH 7, 25 °C, 5 min; n.d. = none detected.

Experiment [8] has as its target horse heart myoglobin (hhMb) (Equus caballus, UniProt P68082). As to the kind of experiment: H2O2-dependent oxidation of 5-Br-indole monitored by HPLC, myoglobin. In kind it is biochemical. The following applies: hhMb 10 μM; [haloindole] = [H2O2] = 500 μM; pH 7, 25 °C, 5 min; n.d. = none detected.
Experiment [9] has as its target T5, WT DHP B Compound ES (Amphitrite ornata, UniProt Q9NAV7).
T5 sequence (Q9NAV7 1-138): T1 sequence (Q9NAV7 1-138)
Put plainly: Double-mixing stopped-flow UV-vis, preformed Compound ES. In kind it is biochemical. Summed up:
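Double-mixing rapid-scan stopped-flow UV-vis at 20 °C in 5% MeOH/100 mM KPi, pH 7. Ferric wild-type DHP B (10 μM) was mixed with 10 equiv H2O2 and aged 350 ms to accumulate Compound ES. It was then mixed with 10, 25 or 50 equiv 5-Br-indole, and 800 scans were taken over 83 s. Spectra were fitted to component time courses.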

In experiment [10] the target is T6, DHP B(Y28F/Y38F) Compound I (Amphitrite ornata, UniProt Q9NAV7, Y29F/Y39F).
T6 sequence (Q9NAV7 1-138 Y29F/Y39F): T1 sequence (Q9NAV7 1-138) with Y29F, Y39F
As to the kind of experiment: Double-mixing stopped-flow UV-vis, preformed Compound I. Type of experiment: biochemical.

In experiment [11] the target is T7, oxyferrous DHP B (Amphitrite ornata, UniProt Q9NAV7).
T7 sequence (Q9NAV7 1-138): T1 sequence (Q9NAV7 1-138)
Put plainly: Stopped-flow UV-vis with oxyferrous DHP B / Compound II. Type of experiment: biochemical. Conditions: preincubated with 2.5 equiv 5-Br-indole, 5 equiv H2O2, pH 7. Summed up: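 Single-mixing rapid-scan stopped-flow at 20 °C in 5% MeOH/100 mM KPi, pH 7.0. Oxyferrous DHP B (10 μM) was preincubated with 2.5 equiv 5-Br-indole, then rapidly mixed with 5 equiv H2O2. 800 spectra were collected over 83 s. Spectra were fitted to component species to obtain relative concentration time courses.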

The mark [12] stands for this setting: DHP B Ferric, anaerobic, [haloindole] = [H2O2] = 500 μM, pH 7, 25 °C.
[13] abbreviates: 10 equiv 5-Br-indole, 10 equiv H2O2, pH 7.
[14] abbreviates: read-out: apparent dissociation constant (Kd), 10 μM ferric WT DHP B, 100 mM KPi pH 7, 10% MeOH.

Structures are written as SMILES. Numbering of substitutions follows the chain as printed. Like-named read-outs stand apart in the source and are kept apart here.

The values that follow come from article PMC4063182 (Journal of the American Chemical Society, 2014).

Chain of horse heart myoglobin (hhMb) (P68082 whole entry): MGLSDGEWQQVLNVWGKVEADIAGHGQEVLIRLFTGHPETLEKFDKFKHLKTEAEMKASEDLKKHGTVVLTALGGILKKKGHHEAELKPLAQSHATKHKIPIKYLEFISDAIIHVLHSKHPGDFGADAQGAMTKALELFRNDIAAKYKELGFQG

In the case of `c1ccc2[nH]ccc2c1` [indole], the “reactivity lower than 5-Br-indole” value in experiment [1] (ferric WT DHP B, pH 7) is recorded as 2 fold.

Consider `Oc1ccc(Br)cc1` [4-bromophenol, reference compound], for which the “attenuation in reactivity of 5-Br-indole” value in experiment [1] (in the presence of 500 μM 4-bromophenol) is recorded as 2 fold. In experiment [2], the Kd was around 1200 µM.

With `Fc1ccc2[nH]ccc2c1` [5-F-indole], in experiment [3] (even at the highest concentrations tested (up to 100 equiv)), the “changes in the optical difference spectra upon binding” value was “No significant changes”.

`O=C1/C(=C2\Nc3ccc(Br)cc3C2=O)Nc2ccc(Br)cc21` [5,5′-Br2-indigo, (E)-5,5′-dibromo-[2,2′-biindolinylidene]-3,3′-dione]: the “product distribution of 5-Br-indole reaction (HPLC)” value in [1] (5-Br-indole 500 μM, DHP B 10 μM, H2O2 500 μM, pH 7, 1a determined from mass balance) is listed as around 2%. For the same molecule, the “5,5′-Br2-indigo formation aerobic versus anaerobic” value in experiment [4] (DHP present) is around 4 fold. Moreover, the “5,5′-Br2-indigo formed in the presence of DHP versus the absence of enzyme” value in experiment [4] (aerobic, after 5 min) is listed as 45 fold. Further, the “5,5′-Br2-indigo concentration formed from 5-Br-3-oxindole” value in [4] (anaerobic, 10 μM DHP, after 10 min) was around 8 µM.

Regarding `Brc1ccc2[nH]ccc2c1` [5-Br-indole], the “conversion (%)” value in [1] (DHP B Ferric + 500 μM 4-BP, pH 7, 25 °C) is recorded as 23.2 (±5.1) %; in experiment [1] (DHP B Ferric + 500 μM mannitol, pH 7, 25 °C), 46.2 (±1.6) %; in experiment [1] (DHP B Ferric + 500 mM formate, pH 7, 25 °C), 45.8 (±1.1) %; in [1] (DHP B Ferric + 10% DMSO, pH 7, 25 °C) it was 45.0 (±4.4) %; in experiment [1] (DHP B Ferric + SOD ∼2 U/μL, pH 7, 25 °C), 46.1 (±0.7) %; in [1] (setting [12]), 53.3 (±0.3) %. The “conversion (%)” value in experiment [1] (DHP B Ferric, pH 5, 25 °C) is reported as 63.4 (±0.1) %; in [1] (DHP B Ferric, pH 6, 25 °C), 54.7 (±1.9) %; in experiment [1] (DHP B Ferric, pH 8, 25 °C) it was 34.4 (±2.4) %; in experiment [5], 44.9 (±4.8) %; in [6], 20.3 (±1.7) %; in experiment [7], “no reactivity”. Further, the “conversion (%)” value in experiment [8] is on record as “no reactivity”. The Kd in experiment [3] amounted to 150 ± 10 µM. The “kobs, formation of mixture of oxyferrous and ferric DHP B at longer observation times” value in experiment [9] (setting [13]) is listed as “(1.39 ± 0.08) × 10^–2 s^–1”. Further, the “kobs, reduction of preformed Compound ES to ferric DHP B” value in [9] (setting [13]) is “(2.54 ± 0.05) × 10^5 M^–1 s^–1”. The “time for reduction of Compound ES (within mixing time)” value in experiment [9] (≥25 equiv 5-Br-indole) is below 2.5 ms. In addition, the “time to conversion to oxyferrous DHP B(Y28F/Y38F)” value in [10] (10 equiv 5-Br-indole) turned out to be 697 s; in experiment [10] (50 equiv 5-Br-indole), 120 s. For the same molecule, in [11], the “kobs, conversion of oxyferrous DHP B to Compound II” value is listed as “(3.30 ± 0.01) × 10^–2 s^–1”.

As to `Ic1ccc2[nH]ccc2c1` [5-I-indole], the Kd in experiment [3] (setting [14]) came to 62 ± 10 µM.

In the case of `Clc1ccc2[nH]ccc2c1` [5-Cl-indole], the Kd in experiment [3] (setting [14]) worked out at 317 ± 23 µM.

Turning to `Brc1cccc2[nH]ccc12` [4-Br-indole], the “conversion (%)” value in experiment [1] (setting [12]) is 40.1 (±0.9) %; in experiment [6], 15.7 (±0.7) %.
